Experimental data collected from several papers.
Each line is one published result; the experiments were not run side by side. pKi: −log10 of the molar value.
HRH2: Histamine H2 receptor (HRH2, Homo sapiens, UniProt P25021)
Tspo: Translocator protein (Tspo, Rattus norvegicus, UniProt P16257)
ADRA1A: Alpha-1A adrenergic receptor (ADRA1A, Homo sapiens, UniProt P35348)
PPARD: Peroxisome proliferator-activated receptor delta (PPARD, Homo sapiens, UniProt Q03181)

Cc1nc2cc(OCCCCN3CCN(c4cccc(Cl)c4Cl)CC3)ccc2s1 — pKi (HRH2; ligand displacement, radioligand): 6.17
CNC(=O)[C@@]12C[C@@H]1[C@@H](n1ccc3c(NC)ncnc31)[C@H](O)[C@@H]2O — pKi (Tspo; ligand displacement, radioligand): < 5.00
O=C1c2ccccc2CCN1CCCCN1CCN(c2cccc(Cl)c2Cl)CC1 — pKi (ADRA1A; ligand displacement, radioligand): 6.93
O=C(c1cccc(/N=N/c2cccc(OCCCN3CCCCC3)c2)c1)N1CCCC1 — pKi (HRH2; ligand displacement, radioligand): < 5.00
O[C@@H]1[C@H](O)[C@@H]2C[C@@H]2[C@H]1n1cnc2c(NCc3cccc(Cl)c3)ncnc21 — pKi (Tspo; ligand displacement, radioligand): < 5.00
CCc1nc2cc(OCCCCN3CCC(c4cccc(Cl)c4Cl)CC3)ccc2s1 — pKi (HRH2; ligand displacement, radioligand): 5.68
CC1=C(/C=C/C(C)=C/C=C/C(C)=C/c2cc(/C=C/C=C(C)/C=C/C3=C(C)CCCC3(C)C)cc[n+]2CCO)C(C)(C)CCC1 — pKi (Sterol 26-hydroxylase, mitochondrial (CYP27A1, Homo sapiens, UniProt Q02318); enzyme activity, inhibitor): 5.54
CCNc1nc(C#Cc2ccccc2)nc2c1ncn2[C@H]1[C@H](O)[C@H](O)[C@@H]2C[C@@H]21 — pKi (Tspo; ligand displacement, radioligand): < 5.00
CNC(=O)[C@@]12C[C@@H]1[C@@H](n1cnc3c(NC)nc(C#Cc4ccc(Cl)s4)nc31)[C@H](O)[C@@H]2O — pKi (Tspo; cell-free assay, radioligand): 6.07
CNC(=O)[C@@]12C[C@@H]1[C@@H](n1cnc3c(NC)nc(C#Cc4ccccc4Cl)nc31)[C@H](O)[C@@H]2O — pKi (Tspo; ligand displacement, radioligand): < 5.00
O=C1c2ccccc2CCCN1CCCCN1CCN(c2ccccn2)CC1 — pKi (ADRA1A; ligand displacement, radioligand): 6.06
OCCCN1CC[C@@H]2C[C@H]1c1cc(-c3ccc(C(F)(F)F)cc3)ccc12 — pKi (ADRA1A; ligand displacement, radioligand): 5.70
O=C(O)c1cc(O)c2c(c1)C(=O)c1cc(O)cc(O)c1C2=O — pKi (Amine oxidase [flavin-containing] A (MAOA, Homo sapiens, UniProt P21397); enzyme activity, inhibitor): 4.41
COc1ccccc1N1CCN(CCCCN2CCc3ccccc3C2=O)CC1 — pKi (ADRA1A; ligand displacement, radioligand): 7.95
CC1(C)C=Cc2c(cc3oc(-c4ccccc4)c(O)c(=O)c3c2O)O1 — pKi (PPARD; ligand displacement, TR-FRET): 5.89
Cc1c(C)c2c(c(C)c1O)CCC(C)(COc1ccc(CC3SC(=O)NC3=O)cc1)O2 (stereo not shown) — pKi (PPARD; cell-free assay): 4.58
